Hits are enriched below; roughly 0.6% of the tested compounds scored in any of these assays.
TNAP act hiacc = increases human TNAP activity under high phosphate acceptor concentration; 200,000 tested, under 10 active; activation factor at 20 µM; P05186; purified TNAP, CDP-star luminescence, 1 M DEA, 30 min; stronger effect = higher value; 0 = EDTA background, 1 = DMSO-only activity; AID 1136;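 active = activation factor at least 2 at 20 µM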
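Test system – human TNAP · Doses – 20 µM single point · Incubation – 30 min, room temperature · Signal – luminescent substrate turnover signal · Read-out basis – activation factor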
PMI act satM6P = increases human PMI activity with near-saturating mannose 6-phosphate. P34949. coupled PMI enzyme assay, resazurin fluorescence, 20 min; stronger effect = higher value; 1 = untreated enzyme, 0 = substrate-free blank. activation factor at 20 µM. 0.34% of 190,000 active. AID 1216;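 active = activation factor of 2 or more at 20 µM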
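Material: human phosphomannose isomerase with PGI, G6PDH, diaphorase coupling enzymes; amount: PMI at 15 ng/mL final; also added: Mannose-6-phosphate 1.0 mM (near-saturating) plus 0.22 mM NADP+; incubation: enzyme reaction with compound 20 min at room temperature; signal: resorufin fluorescence (Ex 544/Em 590 nm) from resazurin via diaphorase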
PMI activator = increases human mannose-6-phosphate isomerase activity. P34949. purified human PMI, coupled resazurin fluorescence, 20 min; stronger effect = higher value; 1 = vehicle control, 0 substrate-free wells. activation factor at 20 µM. 0.005% of 190,000 active. AID 1214;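 active = activation factor of 2 or more at 20 µM, relative to plate controls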
TNAP inh noacc = blocks human TNAP activity with no phosphate acceptor present; purified TNAP, CDP-star luminescence, 30 min; AID 1012; inhibition, % at 20 µM; 0.26% of 200,000 active; P05186;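 active = tissue-nonspecific alkaline phosphatase inhibition above about 50% at 20 µM in the single-dose screen, limit read from the data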;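 note: 0% = DMSO negative control and 100% = EDTA positive control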
TNAP inh hiacc = inhibitors of human TNAP at high phosphate acceptor concentration. P05186. purified TNAP, CDP-star luminescence, 1 M DEA. inhibition, % at 20 µM. 0.03% of 200,000 active;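 active = over 50% inhibition of tissue-nonspecific alkaline phosphatase at 20 µM in the single-dose screen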;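 note: plate controls were DMSO wells for no effect and EDTA-quenched wells as full inhibition for full effect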
* hit, by the source's call.

SMILES	TNAP act hiacc	PMI act satM6P	PMI activator	TNAP inh noacc	TNAP inh hiacc
O=C(O)[C@H]1NC[C@H]2C[C@H]21	1	1	1	-10	-3
Cc1ccc(/C=C2\C(=O)NC(=S)N(c3ccc(F)cc3)C2=O)s1	1	2.1*	1.6	2	-1
CCN(CC)c1ccc(/C=C/[N+](=O)[O-])cc1	0.7	0.9	1	40	33
CC(=O)NC(Cc1ccc(N(CCCl)CCCl)cc1)C(=O)NC(CC(C)C)C(=O)O (stereo not drawn)	1.1	2*	1.7	-8	-6
COc1cc(/C=C/[N+](=O)[O-])ccc1O	0.6	0.6	1	53*	38
CCCCN1C(=N)C(CC)(CC)C(=O)NC1=O	1.1	1.1	1.1	23	-5
CC1CCN(CC(=O)c2ccccc2Cl)CC1	1	2*	1.5	-4	-4
O=C1NS(=O)c2cc([N+](=O)[O-])cc([N+](=O)[O-])c21 (stereo not drawn)	1	2*	1.6	-6	0
COc1ccc(N2C(=O)CC(N3CCC(n4c(=O)[nH]c5ccccc54)CC3)C2=O)cc1 (stereo not drawn)	1.1	1	1	-4	-6
CCOCCN1CCN(c2nnc3n2-c2ccc(Cl)cc2C(c2ccccc2Cl)=NC3)CC1	1	1	0.9	-4	-3
COc1ccc(/C=C2/C(=O)NC(=S)N(C3CC3)C2=O)cc1CN1C(=O)c2ccccc2C1=O	1	2*	1.6	8	-3
O=c1[nH]c2ccccc2n1CCCN1CCC(n2c(=O)[nH]c3cc(Cl)ccc32)CC1	0.9	1.1	1.1	70*	10
O=C(c1ccccc1F)c1cn(CC(=O)N2CCCCC2)c2ccccc12	1	1	1	-8	-1
C=C1N2CCC(CC2)C1(O)c1ccc(C)c(C)c1 (stereo not drawn)	1	1	1.1	-10	-4
CC1(C)C(=O)C=C[C@]2(C)[C@H]3CC[C@@]4(C)[C@H](c5ccoc5)OC(=O)[C@H]5O[C@]54[C@]3(C)[C@H](O)C[C@@H]12	1	0.9	0.9	-2	-4
COc1cccc(-n2c(/C=C/c3ccc(O)c(O)c3)nc3ccccc3c2=O)c1	0.7	0.9	0.4	84*	31
O=C1NC(=O)[C@]2(Cc3ccccc3N3CCN(c4ccccc4)CC32)C(=O)N1c1ccccc1 (stereo partly drawn)	1	2.1*	1.7	-9	-2
O=C1NC(=O)N(CCc2ccc(F)cc2)C(=O)/C1=C/c1ccco1	1	2*	1.6	1	0
O=C1CC(N2CC=C(c3ccc(F)cc3)CC2)C(=O)N1c1ccc(F)cc1 (stereo not drawn)	1.1	1.1	1.1	-13	-5
Oc1ccc(/C=N/NP(=S)(c2ccccc2)c2ccccc2)cc1O	0.8	0.4	0.4	77*	18
CN1C(=O)NC(=O)C2(Cc3ccccc3N3CCOCC32)C1=O (stereo not drawn)	1	0.9	0.9	-4	-1
CCOc1cccc(OCC)c2c(C)[n+](CC3CCCO3)c(C)c1-2 (stereo not drawn)	1	2*	1.6	9	2
CCOc1ccc2nc(N=Nc3c(O)[nH]c(=S)[nH]c3=O)sc2c1	0.5	0.9	1.1	36	53*
O=c1c2ccccc2nc(/C=C/c2ccc(O)cc2)n1-c1cccc(O)c1	0.9	0.8	0.9	9	13
COc1ccc(Cn2c(O)c(/C=N/NC(=O)c3ccccc3)c(=O)[nH]c2=O)cc1	1	1.2	1.1	71*	0
COc1ccc(/C=C2/C(=O)NC(=O)N(C3CCCCC3)C2=O)cc1CSc1ccccn1	1	1.2	1	15	-4
O=C1NC(=O)[C@]2(Cc3ccccc3N3CCN(c4ccccc4)CC32)C(=O)N1Cc1ccccc1 (stereo partly drawn)	1	2.1*	1.6	-4	-1
O=C(O)CCn1cc(C=C2C(=O)NC(=S)NC2=O)c(-c2cc3ccccc3oc2=O)n1	1	2.3*	1.3	0	-4
